Source: PMC7993274 (Clinical and Translational Science, 2020)
“Also recorded” adds a separate entry of the source.

Tests used:
MATE2 = conditions: cited from earlier work
[1] = Plasma PK, multiple ascending dose; format: in vivo, human; conditions: for AUCτ (dn) / Cmax (dn): dose normalized; for AUCτ (dn) / Cmax (dn) / AUCτ / Cmax: geometric mean (CV %); for Tmax: median (range); for t1/2: arithmetic mean (SD)
OCT2 = conditions: cited from earlier work
[2] = Treatment-emergent adverse events, MAD period and b.i.d. cohort; format: in vivo, human
Procedure, shortened: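 Double-blind, placebo-controlled study in healthy men and nonchildbearing women aged 18–55 y. The SAD period gave one fasted oral dose; the MAD period gave fed dosing q.d. for 10 days, plus a separate b.i.d. cohort. TEAEs, serious AEs and discontinuation AEs were monitored ≥28 days after the last dose. Vital signs, physical exam, 12-lead ECG, hematology, clinical chemistry and urinalysis were also recorded. Data summarized descriptively.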

[3] = MAD day 1 fed Japanese cohort 400 mg q.d.
[4] = MAD day 10 fed Japanese cohort 400 mg q.d.
[5] = MAD Japanese cohort 400 mg q.d. (n = 5)
[6] = b.i.d. cohort 200 mg b.i.d. (n = 7)

## Cn1cc(-c2cn3nccc3c(-c3cnn([C@]4(CC#N)C[C@@H](C#N)C4)c3)n2)cn1 [PF‐06826647]
MATE2
  inhibition of transporter protein MATE2: MATE2 inhibition; also recorded: inhibitor of the MATE2 renal transporter
[1]; MAD 30–400 mg q.d.
  dose proportionality of AUCτ and Cmax: less‐than‐dose‐proportional
[1]; MAD 400–1,200 mg q.d.
  dose proportionality of AUCτ and Cmax: dose‐proportional
[1]; MAD day 1 fed 30 mg q.d.
  AUCτ (dn): 22.1 (25) ng.hour/mL/mg
  Cmax (dn): 2.8 (24) ng/mL/mg
  AUCτ: 662.8 (25) ng.hour/mL
  Cmax: 83.5 (24) ng/mL
  Tmax: 3.0 (2.0–6.0) hour
[1]; MAD day 1 fed 100 mg q.d.
  AUCτ (dn): 18.0 (23) ng.hour/mL/mg
  Cmax (dn): 2.7 (20) ng/mL/mg
  AUCτ: 1,803.0 (23) ng.hour/mL
  Cmax: 267.2 (20) ng/mL
  Tmax: 4.0 (1.0–4.0) hour
[1]; MAD day 1 fed 200 mg b.i.d., tau = 12 hours
  AUCτ: 1,646.0 (70) ng.hour/mL
[1]; MAD day 1 fed 200 mg b.i.d.
  Cmax (dn): 1.5 (67) ng/mL/mg
  Cmax: 289.8 (67) ng/mL
  Tmax: 4.0 (2.0–6.0) hour
[1]; MAD day 1 fed 400 mg q.d.
  AUCτ (dn): 11.1 (67) ng.hour/mL/mg
  Cmax (dn): 1.5 (33) ng/mL/mg
  AUCτ: 4,424.0 (67) ng.hour/mL
  Cmax: 585.9 (33) ng/mL
  Tmax: 3.0 (2.0–6.0) hour
[1]; MAD day 1 fed 1,200 mg q.d.
  AUCτ (dn): 14.2 (20) ng.hour/mL/mg
  Cmax (dn): 1.7 (10) ng/mL/mg
  AUCτ: 17,090.0 (20) ng.hour/mL
  Cmax: 2,023.0 (10) ng/mL
  Tmax: 2.0 (2.0–4.0) hour
[1]; [3]
  AUCτ: 6,038.0 (29) ng.hour/mL
  Cmax: 695.5 (19) ng/mL
  Tmax: 4.0 (2.0–4.0) hour
[1]; MAD day 10, standard meal, all doses (30–1,200 mg)
  median Tmax: 4 h
[1]; MAD day 10 fed 30 mg q.d.
  t1/2: 8.8 (5.8) hour
  AUCτ (dn): 25.1 (32) ng.hour/mL/mg
  Cmax (dn): 2.8 (27) ng/mL/mg
  AUCτ: 752.9 (32) ng.hour/mL
  Cmax: 85.3 (27) ng/mL
  Tmax: 4.0 (4.0–6.0) hour
[1]; MAD day 10 fed 100 mg q.d.
  t1/2: 12.7 (12.7) hour
  AUCτ (dn): 19.5 (33) ng.hour/mL/mg
  Cmax (dn): 2.6 (30) ng/mL/mg
  AUCτ: 1,952.0 (33) ng.hour/mL
  Cmax: 263.2 (30) ng/mL
  Tmax: 4.0 (2.0–4.0) hour
[1]; MAD day 10 fed 200 mg b.i.d., tau = 12 hours
  AUCτ: 2,010.0 (49) ng.hour/mL
[1]; MAD day 10 fed 200 mg b.i.d.
  t1/2: 26.9 (8.1) hour
  Cmax (dn): 1.7 (46) ng/mL/mg
  Cmax: 339.5 (46) ng/mL
  Tmax: 4.0 (2.0–4.0) hour
[1]; MAD day 10 fed 400 mg q.d.
  t1/2: 7.5 (2.6) hour
  AUCτ (dn): 13.6 (57) ng.hour/mL/mg
  Cmax (dn): 1.7 (37) ng/mL/mg
  AUCτ: 5,420.0 (57) ng.hour/mL
  Cmax: 667.3 (37) ng/mL
  Tmax: 4.0 (2.0–6.0) hour
[1]; MAD day 10 fed 1,200 mg q.d.
  t1/2: 34.3 (21.9) hour
  AUCτ (dn): 12.4 (31) ng.hour/mL/mg
  Cmax (dn): 1.5 (21) ng/mL/mg
  AUCτ: 14,890.0 (31) ng.hour/mL
  Cmax: 1,855.0 (21) ng/mL
  Tmax: 4.0 (2.0–4.0) hour
[1]; [4]
  t1/2: 7.4 (4.8) hour
  AUCτ: 7,194.0 (20) ng.hour/mL
  Cmax: 887.0 (11) ng/mL
  Tmax: 4.0 (2.0–6.0) hour
[1]; after multiple dosing, q.d. and b.i.d.
  plasma accumulation: < 1.5 fold
[1]; both q.d. and b.i.d. dosing
  steady‐state reached by: ≤ 2 days
OCT2
  inhibition of transporter protein OCT2: minimal inhibition
[2]; MAD 30 mg q.d. (n = 6)
  AEs: 2 n
  AEs leading to permanent discontinuation of study drug: 0 n
  AEs leading to study drug dose reduction or interruption: 0 n
  Participants with AE: 2 (33.3) n (%)
  Participants with TEAEs: Alanine aminotransferase increased: 0 n (%)
  Participants with TEAEs: Blood creatinine increased: 0 n (%)
  Participants with TEAEs: Constipation: 1 (16.7) n (%)
  Participants with TEAEs: Dysuria: 0 n (%)
  Participants with TEAEs: Gastrointestinal disorders (SOC): 2 (33.3) n (%)
  Participants with TEAEs: Headache: 0 n (%)
  Participants with TEAEs: Investigations (SOC): 0 n (%)
  Participants with TEAEs: Nausea: 1 (16.7) n (%)
  Participants with TEAEs: Nervous system disorders (SOC): 0 n (%)
  Participants with TEAEs: Renal and urinary disorders (SOC): 0 n (%)
  SAEs: 0 n
  Severe AEs: 0 n
[2]; MAD 100 mg q.d. (n = 6)
  AEs: 1 n
  AEs leading to permanent discontinuation of study drug: 0 n
  AEs leading to study drug dose reduction or interruption: 0 n
  Participants with AE: 1 (16.7) n (%)
  Participants with TEAEs: Alanine aminotransferase increased: 0 n (%)
  Participants with TEAEs: Blood creatinine increased: 1 (16.7) n (%)
  Participants with TEAEs: Constipation: 0 n (%)
  Participants with TEAEs: Dysuria: 0 n (%)
  Participants with TEAEs: Gastrointestinal disorders (SOC): 0 n (%)
  Participants with TEAEs: Headache: 0 n (%)
  Participants with TEAEs: Investigations (SOC): 1 (16.7) n (%)
  Participants with TEAEs: Nausea: 0 n (%)
  Participants with TEAEs: Nervous system disorders (SOC): 0 n (%)
  Participants with TEAEs: Renal and urinary disorders (SOC): 0 n (%)
  SAEs: 0 n
  Severe AEs: 0 n
[2]; MAD 400 mg q.d. (n = 6)
  AEs: 1 n
  AEs leading to permanent discontinuation of study drug: 0 n
  AEs leading to study drug dose reduction or interruption: 0 n
  Participants with AE: 1 (16.7) n (%)
  Participants with TEAEs: Alanine aminotransferase increased: 0 n (%)
  Participants with TEAEs: Blood creatinine increased: 1 (16.7) n (%)
  Participants with TEAEs: Constipation: 0 n (%)
  Participants with TEAEs: Dysuria: 0 n (%)
  Participants with TEAEs: Gastrointestinal disorders (SOC): 0 n (%)
  Participants with TEAEs: Headache: 0 n (%)
  Participants with TEAEs: Investigations (SOC): 1 (16.7) n (%)
  Participants with TEAEs: Nausea: 0 n (%)
  Participants with TEAEs: Nervous system disorders (SOC): 0 n (%)
  Participants with TEAEs: Renal and urinary disorders (SOC): 0 n (%)
  SAEs: 0 n
  Severe AEs: 0 n
[2]; MAD 1,200 mg q.d. (n = 5)
  AEs: 1 n
  AEs leading to permanent discontinuation of study drug: 0 n
  AEs leading to study drug dose reduction or interruption: 0 n
  Participants with AE: 1 (20.0) n (%)
  Participants with TEAEs: Alanine aminotransferase increased: 0 n (%)
  Participants with TEAEs: Blood creatinine increased: 1 (20.0) n (%)
  Participants with TEAEs: Constipation: 0 n (%)
  Participants with TEAEs: Dysuria: 0 n (%)
  Participants with TEAEs: Headache: 0 n (%)
  Participants with TEAEs: Investigations (SOC): 1 (20.0) n (%)
  Participants with TEAEs: Nausea: 0 n (%)
  Participants with TEAEs: Nervous system disorders (SOC): 0 n (%)
  Participants with TEAEs: Renal and urinary disorders (SOC): 0 n (%)
  SAEs: 0 n
  Severe AEs: 0 n
[2]; [5]
  AEs: 2 n
  AEs leading to permanent discontinuation of study drug: 0 n
  AEs leading to study drug dose reduction or interruption: 0 n
  Participants with AE: 1 (20.0) n (%)
  Participants with TEAEs: Alanine aminotransferase increased: 1 (20.0) n (%)
  Participants with TEAEs: Blood creatinine increased: 0 n (%)
  Participants with TEAEs: Constipation: 0 n (%)
  Participants with TEAEs: Dysuria: 0 n (%)
  Participants with TEAEs: Gastrointestinal disorders (SOC): 0 n (%)
  Participants with TEAEs: Headache: 1 (20.0) n (%)
  Participants with TEAEs: Investigations (SOC): 1 (20.0) n (%)
  Participants with TEAEs: Nausea: 0 n (%)
  Participants with TEAEs: Nervous system disorders (SOC): 1 (20.0) n (%)
  Participants with TEAEs: Renal and urinary disorders (SOC): 0 n (%)
  SAEs: 0 n
  Severe AEs: 0 n
[2]; [6]
  AEs: 3 n
  AEs leading to permanent discontinuation of study drug: 0 n
  AEs leading to study drug dose reduction or interruption: 0 n
  Participants with AE: 3 (42.9) n (%)
  Participants with TEAEs: Alanine aminotransferase increased: 0 n (%)
  Participants with TEAEs: Blood creatinine increased: 3 (42.9) n (%)
  Participants with TEAEs: Constipation: 0 n (%)
  Participants with TEAEs: Dysuria: 0 n (%)
  Participants with TEAEs: Gastrointestinal disorders (SOC): 0 n (%)
  Participants with TEAEs: Headache: 0 n (%)
  Participants with TEAEs: Investigations (SOC): 3 (42.9) n (%)
  Participants with TEAEs: Nausea: 0 n (%)
  Participants with TEAEs: Nervous system disorders (SOC): 0 n (%)
  Participants with TEAEs: Renal and urinary disorders (SOC): 0 n (%)
  SAEs: 0 n
  Severe AEs: 0 n
